Laboratory results: publication PMC11341722 (Nature Communications, 2024)
Where two headings read alike, the source gives them in different places.

Key:
B^0AT1 = conditions: substrate; cited from earlier work
B^0AT1 (SLC6A19) [1] = target: T1, B^0AT1 (SLC6A19) (Homo sapiens, UniProt Q695T7); conditions: read-out: IC50 range of initially identified inhibitors; cited from earlier work
T1 sequence (Q695T7 1-634): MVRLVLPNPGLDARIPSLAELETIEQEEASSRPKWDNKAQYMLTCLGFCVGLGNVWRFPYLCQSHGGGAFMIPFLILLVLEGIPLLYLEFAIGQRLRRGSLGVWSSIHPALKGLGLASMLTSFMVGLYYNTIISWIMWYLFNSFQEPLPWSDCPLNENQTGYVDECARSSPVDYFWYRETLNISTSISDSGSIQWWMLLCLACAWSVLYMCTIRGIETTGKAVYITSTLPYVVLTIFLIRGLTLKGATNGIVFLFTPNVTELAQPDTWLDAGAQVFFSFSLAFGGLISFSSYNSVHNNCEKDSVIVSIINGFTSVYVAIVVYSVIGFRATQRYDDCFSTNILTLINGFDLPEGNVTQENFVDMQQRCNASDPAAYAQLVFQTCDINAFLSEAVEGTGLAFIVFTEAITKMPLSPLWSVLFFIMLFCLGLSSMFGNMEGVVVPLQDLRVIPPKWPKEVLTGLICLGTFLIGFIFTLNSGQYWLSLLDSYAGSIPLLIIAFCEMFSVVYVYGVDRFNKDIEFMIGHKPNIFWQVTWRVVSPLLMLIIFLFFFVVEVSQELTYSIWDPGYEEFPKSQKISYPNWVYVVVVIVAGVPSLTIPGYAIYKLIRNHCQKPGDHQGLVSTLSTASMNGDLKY
T1 sequence (Q9HBJ8 15-222 partner): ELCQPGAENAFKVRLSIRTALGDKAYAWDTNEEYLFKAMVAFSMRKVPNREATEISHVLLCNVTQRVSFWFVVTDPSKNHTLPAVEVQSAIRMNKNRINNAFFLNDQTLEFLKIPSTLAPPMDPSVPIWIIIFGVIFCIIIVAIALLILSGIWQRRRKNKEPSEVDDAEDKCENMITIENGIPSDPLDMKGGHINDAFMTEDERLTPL

B^0AT1 (SLC6A19) [2] = target: T1, B^0AT1 (SLC6A19); experiment: FLIPR membrane potential transport assay in CHO-BC cells; format: cell-based; conditions: read-out: inhibition at 30 µM
Outline: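 CHO cells (Flp-In) stably expressing B0AT1 with collectrin, passages <10, seeded at 60,000 cells/well overnight. Washed three times in HBSS + 5 mM glucose, pH 7.5. Preincubated 30 min at room temperature with test compound plus membrane-potential dye. Read fluorescence (ex 530/em 565 nm) every 10 s before and after adding L-leucine to 1.5 mM final, at room temperature.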

B^0AT1 (SLC6A19) [3] = target: T1, B^0AT1 (SLC6A19); experiment: Optimized radioactive L-[14C]leucine uptake; format: cell-based

## N[C@@H](Cc1c[nH]c2ccccc12)C(=O)O [L-tryptophan]
B^0AT1
  Vmax relative to that of L-methionine: 10%

## CN1[C@@H]2CC[C@H]1C[C@@H](OC(c1ccccc1)c1ccccc1)C2 [benztropine]
B^0AT1 (SLC6A19) [1]
  IC50: 10 to 100 µM

## CS(=O)(=O)Nc1ccc([N+](=O)[O-])cc1Oc1ccccc1 [Nimesulide, nimesulide]
B^0AT1 (SLC6A19) [1]
  IC50: 10 to 100 µM

## Cc1cc(Cl)cc(C)c1OCC(=O)NC(C)C [JX8, 2-(4-chloro-2,6-dimethylphenoxy)-N-isopropylacetamide]
B^0AT1 (SLC6A19) [2]
  inhibition at 30 µM: 8%

## CCNC(=O)/C=C/c1cccc(Br)c1 [Cinromide, cinromide]
B^0AT1 (SLC6A19) [3]
  IC50: 0.8 ± 0.1 µM
